pIC50, pKi: −log10 of the molar value. *1 amine or outer side, *2 acyl side, *3 side chain or, on linkers, in order; H or OH if unused. Where a SMILES comes first, the peptide text is derived from it. [ ]: non-standard residue; d: D form. The star is where a group is joined. ξ: configuration not given here. Sta(3ξ) = CC(C)C[C@H](N[*:1])C(O)CC(=O)[*:2]; X1 = CC(C)CC(N[*:1])C(O)CC(C(=O)[*:2])C(C)C; Sta = CC(C)C[C@H](N)[C@@H](O)CC(=O)O; NMeH = CN[C@@H](Cc1c[nH]cn1)C(=O)O; NHCH2(2-pyridyl) = c1ccc(CN*)nc1; Isobutyryl = CC(C)C(=O)*; Boc = CC(C)(C)OC(=O)*
Assays:
Cathepsin D [1] = target: T1, Cathepsin D (Bos taurus, UniProt P80209); experiment: Inhibition of bovine cathepsin D at pH 3.1
T1 sequence (P80209 whole entry): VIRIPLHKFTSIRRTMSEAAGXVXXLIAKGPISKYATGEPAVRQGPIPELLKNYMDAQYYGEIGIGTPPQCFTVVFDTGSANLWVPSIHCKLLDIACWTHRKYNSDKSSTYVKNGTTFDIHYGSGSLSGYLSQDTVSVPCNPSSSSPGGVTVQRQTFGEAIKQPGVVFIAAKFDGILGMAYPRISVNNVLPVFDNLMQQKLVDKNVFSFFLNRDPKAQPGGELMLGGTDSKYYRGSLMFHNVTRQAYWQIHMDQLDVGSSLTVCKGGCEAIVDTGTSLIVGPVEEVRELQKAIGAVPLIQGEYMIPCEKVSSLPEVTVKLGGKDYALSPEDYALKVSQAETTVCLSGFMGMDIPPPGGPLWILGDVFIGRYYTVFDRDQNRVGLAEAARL

Cathepsin D [2] = target: T1, Cathepsin D; experiment: Inhibition of bovine cathepsin D at pH 3.2
Pepsin A [3] = target: T2, Pepsin A (Homo sapiens, UniProt P0DJD9); experiment: Inhibition of human pepsin at pH 2.0
Pepsin A [4] = target: T2, Pepsin A; experiment: Inhibition of human pepsin at pH 3.1
Renin [5] = target: T3, Renin (Homo sapiens, UniProt P00797); experiment: Inhibition of human renin at pH 6.0
T3 sequence (P00797 whole entry): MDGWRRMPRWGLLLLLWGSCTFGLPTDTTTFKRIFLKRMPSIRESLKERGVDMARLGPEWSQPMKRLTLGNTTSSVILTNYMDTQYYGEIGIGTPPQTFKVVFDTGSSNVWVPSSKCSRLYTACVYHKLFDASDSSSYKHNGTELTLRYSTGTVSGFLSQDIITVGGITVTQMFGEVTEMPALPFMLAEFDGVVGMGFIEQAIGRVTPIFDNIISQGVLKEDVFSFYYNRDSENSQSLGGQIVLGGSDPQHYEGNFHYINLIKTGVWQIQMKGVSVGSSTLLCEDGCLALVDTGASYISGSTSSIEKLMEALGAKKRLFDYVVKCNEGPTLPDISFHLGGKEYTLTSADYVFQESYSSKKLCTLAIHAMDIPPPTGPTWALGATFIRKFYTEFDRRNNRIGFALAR

Renin [6] = target: T3, Renin; experiment: Inhibition of human renin at pH 7.0
Pepsin A [7] = target: T4, Pepsin A (Sus scrofa, UniProt P00791); experiment: Inhibition of porcine pepsin at pH 2.0
Pepsin A [8] = target: T4, Pepsin A; experiment: Inhibition of porcine pepsin at pH 4.0
Method in brief: (§1)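 Hydrolysis was followed as the absorbance drop at 290 nm over the first 5–10% of reaction. Percent activity was plotted against inhibitor concentration to give IC50, and Ki = (IC50 − 0.5Et)/(1 + S/Km).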

Renin [9] = target: T3, Renin; experiment: Inhibition of human renin at pH 7.4
Pepsin A [10] = target: T4, Pepsin A; experiment: Inhibition of porcine pepsin at pH 1.9
Cathepsin D [11] = target: T1, Cathepsin D; experiment: Inhibition of bovine cathepsin D at pH 3.3(no inhibition)
Pepsin A [12] = target: T4, Pepsin A; experiment: Inhibition of porcine pepsin at pH 4; method in brief: as §1
Pepsin A [13] = target: T4, Pepsin A; experiment: Inhibition of porcine pepsin at pH 4.0 (time-dependent inhibition, T1/2>30 s)

T4 sequence (P00791 whole entry): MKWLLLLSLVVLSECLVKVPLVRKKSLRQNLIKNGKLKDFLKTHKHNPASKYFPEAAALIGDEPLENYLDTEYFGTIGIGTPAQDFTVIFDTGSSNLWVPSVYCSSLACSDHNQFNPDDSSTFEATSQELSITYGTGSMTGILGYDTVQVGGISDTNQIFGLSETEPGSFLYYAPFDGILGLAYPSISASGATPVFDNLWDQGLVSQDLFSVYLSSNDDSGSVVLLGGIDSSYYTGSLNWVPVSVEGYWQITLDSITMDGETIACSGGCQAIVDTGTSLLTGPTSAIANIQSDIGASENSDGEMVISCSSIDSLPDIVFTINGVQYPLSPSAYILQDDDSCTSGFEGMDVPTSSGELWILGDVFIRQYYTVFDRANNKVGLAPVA
T2 sequence (P0DJD9 whole entry): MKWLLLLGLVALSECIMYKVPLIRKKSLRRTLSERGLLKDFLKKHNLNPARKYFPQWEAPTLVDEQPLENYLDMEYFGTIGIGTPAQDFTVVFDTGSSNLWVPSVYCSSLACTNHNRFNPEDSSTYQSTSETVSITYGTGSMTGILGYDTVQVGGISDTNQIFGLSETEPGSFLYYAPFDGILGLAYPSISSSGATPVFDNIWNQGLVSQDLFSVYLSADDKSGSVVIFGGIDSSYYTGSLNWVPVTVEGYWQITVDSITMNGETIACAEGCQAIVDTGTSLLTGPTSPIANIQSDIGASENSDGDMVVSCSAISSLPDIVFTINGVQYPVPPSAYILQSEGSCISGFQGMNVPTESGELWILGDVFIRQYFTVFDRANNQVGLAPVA

Row | SMILES | pIC50 (Pepsin A [7]) | pKi (Pepsin A [8]) | pKi (Renin [9]) | also measured
1 | CC[C@H](C)[C@H](NC(=O)C(F)(F)C(=O)[C@H](CC(C)C)NC(=O)[C@H](Cc1c[nH]cn1)NC(=O)[C@H](Cc1ccccc1)NC(=O)OC(C)(C)C)C(=O)NCc1ccccn1 |  |  |  | pIC50 (Cathepsin D [1]): 4.40; pIC50 (Cathepsin D [2]): 5.77; pIC50 (Pepsin A [3]): 4.38; pIC50 (Pepsin A [4]): 4.22
2 | CC[C@H](C)[C@H](NC(=O)C(F)(F)C(=O)C(CC(C)C)NC(=O)[C@H](Cc1c[nH]cn1)NC(=O)[C@H](Cc1ccccc1)NC(=O)OC(C)(C)C)C(=O)NCc1ccccn1 (stereo not given in full) |  |  |  | pIC50 (Renin [5]): 8.85; pIC50 (Renin [6]): 8.00
3 | COC(=O)CC(O)[C@H](CC(C)C)NC(=O)[C@H](C)NC(=O)CC(O)[C@H](CC(C)C)NC(=O)[C@@H](NC(=O)[C@H](Cc1ccccc1)NC(=O)OCc1ccccc1)C(C)C (stereo not given in full) | 7.22 |  |  | 
4 | COC(=O)CC(O)[C@H](CC(C)C)NC(=O)[C@H](C)NC(=O)CC(O)[C@H](CC(C)C)NC(=O)[C@H](Cc1ccccc1)NC(=O)[C@H](Cc1ccccc1)NC(=O)OC(C)(C)C (stereo not given in full) | 7.85 |  |  | pIC50 (Renin [5]): 8.46
5 | COC(=O)CC(O)[C@H](CC(C)C)NC(=O)[C@H](C)NC(=O)CC(O)[C@H](CC(C)C)NC(=O)[C@H](Cc1c[nH]cn1)NC(=O)[C@H](Cc1c[nH]c2ccccc12)NC(=O)OC(C)(C)C (stereo not given in full) | 6.07 |  |  | pIC50 (Renin [5]): 8.26
6 | COC(=O)[C@H](Cc1ccccc1)NC(=O)[C@H](CC(C)C)NC(=O)CC(O)[C@H](CC(C)C)NC(=O)CCCNC(=O)[C@H](Cc1ccccc1)NC(=O)[C@@H]1CCCN1C(=O)CCCN (stereo not given in full) |  | > 9.00 | 8.05 | 
7 | COC(=O)[C@H](Cc1ccccc1)NC(=O)[C@H](CC(C)C)NC(=O)CC(O)[C@H](CC(C)C)NC(=O)[C@H](Cc1c[nH]cn1)NC(=O)COC(=O)C(C)(C)C (stereo not given in full) |  | 7.17 | 5.96 | 
8 | COC(=O)[C@H](Cc1ccccc1)NC(=O)[C@H](CC(C)C)NC(=O)CC(O)[C@H](CC(C)C)NC(=O)[C@H](CC(C)C)NC(=O)COC(=O)C(C)(C)C (stereo not given in full) |  | 7.92 | 5.77 | 
9 | CC(C)CC(NC(=O)CCc1ccccc1)SCC(O)C(CC1CCCCC1)NC(=O)[C@H](Cc1cnc[nH]1)NC(=O)[C@H](Cc1ccccc1)NC(=O)OC(C)(C)C (stereo not given in full) |  |  |  | pIC50 (Cathepsin D [1]): < 4.00; pIC50 (Pepsin A [10]): < 4.00; pIC50 (Renin [5]): 8.15
10 | CC[C@H](C)[C@H](NC(=O)[C@@H](NC[C@H](CC(C)C)NC(=O)[C@H](Cc1c[nH]cn1)NC(=O)[C@H](Cc1ccccc1)NC(=O)[C@@H]1CCCN1C(=O)[C@H](Cc1c[nH]cn1)NC(=O)[C@@H]1CCCN1)C(C)C)C(=O)N[C@@H](Cc1c[nH]cn1)C(=O)N[C@@H](CCCCN)C(=O)O |  |  |  | pIC50 (Cathepsin D [11]): < 3.15; pIC50 (Renin [6]): 8.00
11 | CC[C@H](C)[C@H](NC(=O)C(CC(O)C(CC(C)C)NC(=O)[C@H](Cc1c[nH]cn1)N(C)C(=O)[C@H](Cc1ccccc1)NC(=O)[C@@H]1CCCN1C(=O)OC(C)(C)C)C(C)C)C(=O)NCc1ccccn1 (stereo not given in full) (Boc-PF[NMeH][X1]I-{NHCH2(2-pyridyl)}) | 5.17 |  |  | pIC50 (Cathepsin D [2]): 5.20; pIC50 (Renin [5]): 9.59
12 | COC(=O)[C@H](Cc1ccccc1)NC(=O)[C@H](C)NC(=O)C[C@H](O)[C@H](CC(C)C)NC(=O)[C@H](Cc1c[nH]cn1)NC(=O)CNC(=O)[C@@H](N)Cc1ccccc1 (H-FGH[Sta]AF-OMe) |  |  |  | pKi (Pepsin A [12]): 6.82
13 | COC(=O)[C@H](Cc1ccccc1)NC(=O)[C@H](C)NC(=O)C[C@H](O)[C@H](CC(C)C)NC(=O)[C@@H](NC(=O)CNC(=O)[C@@H](N)Cc1ccccc1)C(C)C (H-FGV[Sta]AF-OMe) |  |  |  | pKi (Pepsin A [13]): > 9.00
14 | CC(C)C[C@H](NC(=O)CC(O)[C@H](CC(C)C)NC(=O)[C@H](Cc1c[nH]cn1)NC(=O)[C@H](Cc1ccccc1)NC(=O)[C@@H]1CCCN1C(=O)[C@@H](N)Cc1c[nH]cn1)C(=O)N[C@@H](Cc1ccccc1)C(N)=O (stereo not given in full) (H-HPFH[Sta(3ξ)]LF-NH2) |  | 7.47 | 8.10 | 
15 | CC(C)C[C@H](NC(=O)CC(O)[C@H](CC(C)C)NC(=O)[C@H](C)NC(=O)[C@H](Cc1ccccc1)NC(=O)[C@@H]1CCCN1C(=O)[C@H](Cc1c[nH]cn1)NC(=O)C(C)C)C(=O)N[C@@H](Cc1ccccc1)C(N)=O (stereo not given in full) (Isobutyryl-HPFA[Sta(3ξ)]LF-NH2) |  | 8.40 | 7.00 | 
16 | CC(C)C[C@H](NC(=O)CC(O)[C@H](CC(C)C)NC(=O)[C@H](Cc1c[nH]cn1)NC(=O)[C@H](Cc1ccccc1)NC(=O)[C@@H]1CCCN1C(=O)[C@H](Cc1c[nH]cn1)NC(=O)C(C)C)C(=O)N[C@@H](Cc1ccccc1)C(N)=O (stereo not given in full) (Isobutyryl-HPFH[Sta(3ξ)]LF-NH2) |  | 7.64 | 7.80 | 
17 | COC(=O)CC(O)[C@H](CC(C)C)NC(=O)[C@H](C)NC(=O)CC(O)[C@H](CC(C)C)NC(=O)[C@H](Cc1cnc[nH]1)NC(=O)[C@H](Cc1ccccc1)NC(=O)OC(C)(C)C (stereo in doubt; 15) | 5.89 |  |  | 
18 | COC(=O)CC(O)[C@H](CC(C)C)NC(=O)[C@H](C)NC(=O)CC(O)[C@H](CC(C)C)NC(=O)[C@H](Cc1cnc[nH]1)NC(=O)[C@H](Cc1ccccc1)NC(=O)OC(C)(C)C (stereo in doubt; 17) | 5.89 |  |  | 

From ChEMBL document CHEMBL1124219, “Inhibition of porcine pepsin by two substrate analogues containing statine. The effect of histidine at the P2 subsite on the inhibition of aspartic proteinases” (J Med Chem, 1988)
